Test results as given in ChEMBL document CHEMBL3102810, “Alkylamino derivatives of pyrazinamide: synthesis and antimycobacterial evaluation” (Bioorg Med Chem Lett, 2014).
In brackets after ≈: the same amount, converted by molar mass. Activity calls are given as the source filed them. No cut-off for these calls is given here.

What was measured:
[1] = test system: Enterococcus sp.; assay: Antibacterial activity against Enterococcus sp. J 14365/08 after 24 to 48 hrs by microdilution broth method; format: functional, organism-based
Summary of the method: (§1)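 Antibacterial screen with compound concentrations up to a highest level of 500 µM. Results expressed as MIC in µM.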

[2] = test system: Mycobacterium tuberculosis; assay: Antimycobacterial activity against Mycobacterium tuberculosis H37Rv CNCTC My 331/88 after 5 days by microplate alamar blue assay; format: functional; settings: H37Rv CNCTC My 331/88, 120 h
Summary of the method: (§2)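 Microplate alamar blue assay run at pH 5.6, using conditions optimized for pyrazinamide. Strains came from the Czech National Collection of Type Cultures. MIC was read in µg/mL and converted to µM using molecular weight.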

[3] = test system: Staphylococcus epidermidis; assay: Antibacterial activity against methicillin-resistant Staphylococcus epidermidis H 5996/08 after 24 to 48 hrs by microdilution broth method; format: functional, organism-based
[4] = test system: Nakaseomyces glabratus; assay: Antifungal activity against Candida glabrata 20/I after 72 to 120 hrs by microdilution broth method; format: functional, organism-based
[5] = test system: Mycobacterium kansasii; assay: Antimycobacterial activity against pyrazinamide-resistant Mycobacterium kansasii CNCTC My 235/80 after 5 days by microplate alamar blue assay; format: functional; settings: CNCTC My 235/80, 120 h; summary of the method: as §2
[6] = Lipophilicity, log K of the compound by HPLC analysis; format: physicochemical
[7] = test system: Trichophyton mentagrophytes; assay: Antifungal activity against Trichophyton mentagrophytes 445 after 72 to 120 hrs by microdilution broth method; format: functional, organism-based
[8] = test system: Klebsiella pneumoniae; assay: Antibacterial activity against Klebsiella pneumoniae D 11750/08 after 24 to 48 hrs by microdilution broth method; format: functional, organism-based; summary of the method: as §1
[9] = test system: Mycobacterium avium; assay: Antimycobacterial activity against pyrazinamide-resistant Mycobacterium avium CNCTC My 80/72 after 5 days by microplate alamar blue assay; format: functional; settings: CNCTC My 80/72, 120 h; summary of the method: as §2
[10] = test system: Klebsiella pneumoniae; assay: Antibacterial activity against ESBL positive Klebsiella pneumoniae J 14368/08 after 24 to 48 hrs by microdilution broth method; format: functional, organism-based; summary of the method: as §1
[11] = test system: Escherichia coli; assay: Antibacterial activity against Escherichia coli CCM 4517 after 24 to 48 hrs by microdilution broth method; format: functional, organism-based; summary of the method: as §1
[12] = test system: Mycobacterium avium; assay: Antimycobacterial activity against pyrazinamide-resistant Mycobacterium avium CNCTC My 152/73 after 5 days by microplate alamar blue assay; format: functional; settings: CNCTC My 152/73, 120 h; summary of the method: as §2
[13] = test system: Trichophyton mentagrophytes; assay: Antifungal activity against Trichophyton mentagrophytes after 72 to 120 hrs by microdilution broth method; format: functional, organism-based
[14] = test system: Trichosporon asahii; assay: Antifungal activity against Trichosporon asahii 1188 after 72 to 120 hrs by microdilution broth method; format: functional, organism-based
[15] = Selectivity index, ratio of IC50 for human HepG2 cells to MIC for Mycobacterium tuberculosis H37Rv CNCTC My 331/88; format: toxicity, cell-based; settings: read-out: Selectivity Index
Summary of the method: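 HepG2 human liver cell viability was measured by a colorimetric tetrazolium-reduction assay, and IC50 was derived from the toxicity curves. MIC against M. tuberculosis H37Rv came from the alamar blue microplate assay at pH 5.6. SI = IC50/MIC, both in molar units.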

[16] = test system: Pichia kudriavzevii; assay: Antifungal activity against Candida krusei E28 after 72 to 120 hrs by microdilution broth method; format: functional, organism-based
[17] = test system: Aspergillus fumigatus; assay: Antifungal activity against Aspergillus fumigatus 231 after 72 to 120 hrs by microdilution broth method; format: functional, organism-based
[18] = test system: Staphylococcus aureus; assay: Antibacterial activity against Staphylococcus aureus CCM 4516/08 after 24 to 48 hrs by microdilution broth method; format: functional, organism-based; summary of the method: as §1
[19] = test system: Lichtheimia corymbifera; assay: Antifungal activity against Absidia corymbifera 272 after 72 to 120 hrs by microdilution broth method; format: functional, organism-based
[20] = test system: Staphylococcus epidermidis; assay: Antibacterial activity against Staphylococcus epidermidis H 6966/08 up to 500 uM after 24 to 48 hrs by microdilution broth method; format: functional, organism-based; summary of the method: as §1
[21] = test system: Candida albicans; assay: Antifungal activity against Candida albicans ATCC 44859 after 72 to 120 hrs by microdilution broth method; format: functional, organism-based
[22] = test system: Staphylococcus epidermidis; assay: Antibacterial activity against Staphylococcus epidermidis H 6966/08 after 48 hrs by microdilution broth method; format: functional; summary of the method: as §1
[23] = test system: HepG2; assay: Cytotoxicity against human HepG2 cells after 24 hrs; format: cell-based; settings: HepG2, 24 h
Summary of the method: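 HepG2 human liver cells; loss of viability measured by a colorimetric tetrazolium-reduction assay. IC50 derived from the toxicity curves. Where limited solubility in the culture medium capped the tested concentration, only an estimate of the toxic concentration was given.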

[24] = test system: Candida tropicalis; assay: Antifungal activity against Candida tropicalis 156 after 72 to 120 hrs by microdilution broth method; format: functional, organism-based
[25] = test system: Pseudomonas aeruginosa; assay: Antibacterial activity against Pseudomonas aeruginosa CCM 1961 after 24 to 48 hrs by microdilution broth method; format: functional, organism-based; summary of the method: as §1

## NC(=O)c1cncc(Cl)n1
[1]
  Activity: inactive
[2]
  MIC: 635 µM
[3]
  Activity: inactive
[4]
  Activity: inactive
[5]
  MIC: > 100 µg/mL
[6]
  log K: -0.4165
[7]
  Activity: inactive
[8]
  Activity: inactive
[9]
  MIC: > 100 µg/mL
[10]
  Activity: inactive
[11]
  Activity: inactive
[12]
  MIC: > 100 µg/mL
[13]
  Activity: inactive
[14]
  Activity: inactive
[15]
  selectivity ratio: 5.5
[16]
  Activity: inactive
[17]
  Activity: inactive
[18]
  Activity: inactive
[19]
  Activity: inactive
[20]
  Activity: inactive
[21]
  Activity: inactive
[22]
  Activity: inactive
[23]
  IC50: 3.5 mM
[24]
  Activity: inactive
[25]
  Activity: inactive

## CCCCCCCNc1cncc(C(N)=O)n1
[1]
  Activity: inactive
[2]
  MIC: 106 µM
[3]
  Activity: inactive
[4]
  Activity: inactive
[5]
  MIC: 212 µM
[6]
  log K: 0.4273
[7]
  Activity: inactive
[8]
  Activity: inactive
[9]
  MIC: 100 µg/mL (≈ 423 µM)
[10]
  Activity: inactive
[11]
  Activity: inactive
[12]
  MIC: 100 µg/mL (≈ 423 µM)
[13]
  Activity: inactive
[14]
  Activity: inactive
[16]
  Activity: inactive
[17]
  Activity: inactive
[18]
  Activity: inactive
[19]
  Activity: inactive
[20]
  Activity: inactive
[21]
  Activity: inactive
[22]
  Activity: inactive
[24]
  Activity: inactive
[25]
  Activity: inactive

## CCCCCNc1cnc(C(N)=O)cn1
[1]
  Activity: inactive
[2]
  MIC: > 100 µg/mL
[3]
  Activity: inactive
[4]
  Activity: inactive
[5]
  MIC: > 100 µg/mL
[6]
  log K: 0.0181
[7]
  Activity: inactive
[8]
  Activity: inactive
[9]
  MIC: > 100 µg/mL
[10]
  Activity: inactive
[11]
  Activity: inactive
[12]
  MIC: > 100 µg/mL
[13]
  Activity: inactive
[14]
  Activity: inactive
[16]
  Activity: inactive
[17]
  Activity: inactive
[18]
  Activity: inactive
[19]
  Activity: inactive
[20]
  Activity: inactive
[21]
  Activity: inactive
[22]
  Activity: inactive
[24]
  Activity: inactive
[25]
  Activity: inactive

## CCNc1cncc(C(N)=O)n1
[1]
  Activity: inactive
[2]
  MIC: > 100 µg/mL
[3]
  Activity: inactive
[4]
  Activity: inactive
[5]
  MIC: > 100 µg/mL
[6]
  log K: -0.6318
[7]
  Activity: inactive
[8]
  Activity: inactive
[9]
  MIC: > 100 µg/mL
[10]
  Activity: inactive
[11]
  Activity: inactive
[12]
  MIC: > 100 µg/mL
[13]
  Activity: inactive
[14]
  Activity: inactive
[16]
  Activity: inactive
[17]
  Activity: inactive
[18]
  Activity: inactive
[19]
  Activity: inactive
[20]
  Activity: inactive
[21]
  Activity: inactive
[22]
  Activity: inactive
[24]
  Activity: inactive
[25]
  Activity: inactive

## NC(=O)c1cnccn1 [PYRAZINAMIDE]
[2]
  MIC: 102 µM
[5]
  MIC: > 100 µg/mL
[6]
  log K: -0.6872
[9]
  MIC: > 100 µg/mL
[12]
  MIC: > 100 µg/mL
[15]
  selectivity ratio: > 98.1
[23]
  IC50: > 10 mM

## NC(=O)c1cncc(N)n1
[1]
  Activity: inactive
[2]
  MIC: > 100 µg/mL
[3]
  Activity: inactive
[4]
  Activity: inactive
[5]
  MIC: > 100 µg/mL
[6]
  log K: -0.7814
[7]
  Activity: inactive
[8]
  Activity: inactive
[9]
  MIC: > 100 µg/mL
[10]
  Activity: inactive
[11]
  Activity: inactive
[12]
  MIC: > 100 µg/mL
[13]
  Activity: inactive
[14]
  Activity: inactive
[16]
  Activity: inactive
[17]
  Activity: inactive
[18]
  Activity: inactive
[19]
  Activity: inactive
[20]
  Activity: inactive
[21]
  Activity: inactive
[22]
  Activity: inactive
[24]
  Activity: inactive
[25]
  Activity: inactive

## CNc1cnc(C(N)=O)cn1
[1]
  Activity: inactive
[2]
  MIC: > 100 µg/mL
[3]
  Activity: inactive
[4]
  Activity: inactive
[5]
  MIC: > 100 µg/mL
[6]
  log K: -0.6878
[7]
  Activity: inactive
[8]
  Activity: inactive
[9]
  MIC: > 100 µg/mL
[10]
  Activity: inactive
[11]
  Activity: inactive
[12]
  MIC: > 100 µg/mL
[13]
  Activity: inactive
[14]
  Activity: inactive
[16]
  Activity: inactive
[17]
  Activity: inactive
[18]
  Activity: inactive
[19]
  Activity: inactive
[20]
  Activity: inactive
[21]
  Activity: inactive
[22]
  Activity: inactive
[24]
  Activity: inactive
[25]
  Activity: inactive

## CCCCNc1cnc(C(N)=O)cn1
[1]
  Activity: inactive
[2]
  MIC: > 100 µg/mL
[3]
  Activity: inactive
[4]
  Activity: inactive
[5]
  MIC: > 100 µg/mL
[6]
  log K: -0.191
[7]
  Activity: inactive
[8]
  Activity: inactive
[9]
  MIC: > 100 µg/mL
[10]
  Activity: inactive
[11]
  Activity: inactive
[12]
  MIC: > 100 µg/mL
[13]
  Activity: inactive
[14]
  Activity: inactive
[16]
  Activity: inactive
[17]
  Activity: inactive
[18]
  Activity: inactive
[19]
  Activity: inactive
[20]
  Activity: inactive
[21]
  Activity: inactive
[22]
  Activity: inactive
[24]
  Activity: inactive
[25]
  Activity: inactive

## NC(=O)c1cnc(N)cn1
[1]
  Activity: inactive
[2]
  MIC: > 100 µg/mL
[3]
  Activity: inactive
[4]
  Activity: inactive
[5]
  MIC: > 100 µg/mL
[6]
  log K: -0.7852
[7]
  Activity: inactive
[8]
  Activity: inactive
[9]
  MIC: > 100 µg/mL
[10]
  Activity: inactive
[11]
  Activity: inactive
[12]
  MIC: > 100 µg/mL
[13]
  Activity: inactive
[14]
  Activity: inactive
[16]
  Activity: inactive
[17]
  Activity: inactive
[18]
  Activity: inactive
[19]
  Activity: inactive
[20]
  Activity: inactive
[21]
  Activity: inactive
[22]
  Activity: inactive
[24]
  Activity: inactive
[25]
  Activity: inactive

## CCCCCCNc1cnc(C(N)=O)cn1
[1]
  Activity: inactive
[2]
  MIC: 225 µM
[3]
  Activity: inactive
[4]
  Activity: inactive
[5]
  MIC: 100 µg/mL
[6]
  log K: 0.2389
[7]
  Activity: inactive
[8]
  Activity: inactive
[9]
  MIC: > 100 µg/mL
[10]
  Activity: inactive
[11]
  Activity: inactive
[12]
  MIC: > 100 µg/mL
[13]
  Activity: inactive
[14]
  Activity: inactive
[16]
  Activity: inactive
[17]
  Activity: inactive
[18]
  Activity: inactive
[19]
  Activity: inactive
[20]
  Activity: inactive
[21]
  Activity: inactive
[22]
  Activity: inactive
[24]
  Activity: inactive
[25]
  Activity: inactive
